Activity calls are given as the source filed them.
Key:
[1] = target: Serotonin 1 (5-HT1) receptor (Rattus norvegicus) (UniProt P28564+P30940+P19327+P28565); assay: Binding affinity towards serotonin S1 receptor at 1.0 uM; type: protein assay
Summary of the method: (§1)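 Rat brain crude synaptic membranes in 20 mM NaHEPES pH 7.5. Ligands: α1 cortex […] 0.4 nM, nonspecific with (-)-NE 100 μM, 30 min at 25 °C. […] D2 striatum [3H]spiperone 0.05 nM with (+)-butaclamol 1 μM, 45 min at 37 °C. S1 cortex [3H]5-HT 1 nM plus glutathione and MgCl2, with 5-HT 10 μM, 20 min at 37 °C. […] Samples filtered on GF/B and counted.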

[2] = target: Norepinephrine transporter (Rattus norvegicus) (UniProt Q9WTR4); assay: Ability to inhibit the uptake of [3H]norepinephrine (NE) 0.1 uM concentration at rat brain synaptosomes; type: functional, subcellular
Sequence of Norepinephrine transporter (Rattus norvegicus) (Q9WTR4 as listed by the source): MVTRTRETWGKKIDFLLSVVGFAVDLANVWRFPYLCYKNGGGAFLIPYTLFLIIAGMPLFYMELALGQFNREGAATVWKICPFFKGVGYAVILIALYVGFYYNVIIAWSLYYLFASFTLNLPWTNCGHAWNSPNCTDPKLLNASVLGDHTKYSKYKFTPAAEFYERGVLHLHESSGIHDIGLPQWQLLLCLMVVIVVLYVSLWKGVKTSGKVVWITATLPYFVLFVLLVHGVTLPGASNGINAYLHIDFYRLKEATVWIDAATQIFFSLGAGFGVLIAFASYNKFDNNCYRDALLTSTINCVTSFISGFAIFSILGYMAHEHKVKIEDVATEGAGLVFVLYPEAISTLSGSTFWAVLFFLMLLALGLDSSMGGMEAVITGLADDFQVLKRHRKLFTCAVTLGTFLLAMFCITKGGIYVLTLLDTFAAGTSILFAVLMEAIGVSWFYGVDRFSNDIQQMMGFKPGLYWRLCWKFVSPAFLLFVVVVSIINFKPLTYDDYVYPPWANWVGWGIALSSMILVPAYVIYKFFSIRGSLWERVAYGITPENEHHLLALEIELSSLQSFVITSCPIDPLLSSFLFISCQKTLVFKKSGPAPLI
Summary of the method: (§2)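 Male Wistar rat brain synaptosomes (P2 fraction): hypothalamus for NE, striatum for DA, cerebral cortex for 5-HT. Buffer is Tris- or HEPES-buffered salt medium with glucose, ascorbate and nialamide, pH 7.4 at 37 °C. Preincubated 10 min at 37 °C with compound. Uptake started with [3H]NE 100–300 nM, [3H]DA 50–300 nM or [3H]5-HT 100–200 nM, incubated 3 min (DA) or 6–10 min (NE, 5-HT). Blanks held on ice. Filtered, counted by scintillation.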

[3] = target: Serotonin 2 (5-HT2) receptor (Rattus norvegicus, UniProt P30994+P08909+P14842); assay: Binding affinity towards 5-hydroxytryptamine 2 receptor; type: protein assay
Mus musculus [4] = species: Mus musculus; assay: Antagonism of tetrabenazine (TBZ)-induced depression measured in mice by motor activity; type: functional
Summary of the method: (§3)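 Nonfasted male Swiss Webster mice, 18–24 g, ten per dose level and in saline controls. Test compound given ip 30 min before tetrabenazine 32 mg/kg ip; dose expressed as free base. Motor activity and ptosis scored. Control response ≤90% corrected by Abbott's formula.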

Mus musculus [5] = species: Mus musculus; assay: Antagonism of tetrabenazine (TBZ)-induced depression in mice measured for ptosis; type: functional; summary of the method: as §3
[6] = target: Sodium-dependent dopamine transporter (Rattus norvegicus) (UniProt P23977); assay: Ability to inhibit the uptake of [3H]dopamine (DA) 0.1 uM concentration at rat brain synaptosomes; type: functional, subcellular; summary of the method: as §2
Sequence of Sodium-dependent dopamine transporter (Rattus norvegicus) (P23977 whole entry): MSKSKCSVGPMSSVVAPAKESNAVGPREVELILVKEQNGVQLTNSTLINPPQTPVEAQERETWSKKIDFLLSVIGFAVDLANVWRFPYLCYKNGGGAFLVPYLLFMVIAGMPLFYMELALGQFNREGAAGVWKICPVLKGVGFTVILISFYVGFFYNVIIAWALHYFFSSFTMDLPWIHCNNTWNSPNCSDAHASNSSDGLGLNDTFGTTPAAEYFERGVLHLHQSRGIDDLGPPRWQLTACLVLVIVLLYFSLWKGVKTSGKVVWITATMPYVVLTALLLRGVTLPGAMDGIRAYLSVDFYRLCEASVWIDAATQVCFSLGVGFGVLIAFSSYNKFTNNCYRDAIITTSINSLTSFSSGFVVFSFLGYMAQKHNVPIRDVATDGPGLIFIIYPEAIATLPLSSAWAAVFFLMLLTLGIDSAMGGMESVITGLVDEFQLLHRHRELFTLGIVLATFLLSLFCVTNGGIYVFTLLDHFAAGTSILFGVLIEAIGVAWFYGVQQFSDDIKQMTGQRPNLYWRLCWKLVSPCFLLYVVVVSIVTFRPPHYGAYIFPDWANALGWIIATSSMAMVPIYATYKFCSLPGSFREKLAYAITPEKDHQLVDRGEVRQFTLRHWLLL

[7] = target: D(2) dopamine receptor (Rattus norvegicus) (UniProt P61169); assay: Binding affinity towards dopamine receptor D2 at 1.0 uM concentration; summary of the method: as §1
Sequence of D(2) dopamine receptor (Rattus norvegicus) (P61169 whole entry): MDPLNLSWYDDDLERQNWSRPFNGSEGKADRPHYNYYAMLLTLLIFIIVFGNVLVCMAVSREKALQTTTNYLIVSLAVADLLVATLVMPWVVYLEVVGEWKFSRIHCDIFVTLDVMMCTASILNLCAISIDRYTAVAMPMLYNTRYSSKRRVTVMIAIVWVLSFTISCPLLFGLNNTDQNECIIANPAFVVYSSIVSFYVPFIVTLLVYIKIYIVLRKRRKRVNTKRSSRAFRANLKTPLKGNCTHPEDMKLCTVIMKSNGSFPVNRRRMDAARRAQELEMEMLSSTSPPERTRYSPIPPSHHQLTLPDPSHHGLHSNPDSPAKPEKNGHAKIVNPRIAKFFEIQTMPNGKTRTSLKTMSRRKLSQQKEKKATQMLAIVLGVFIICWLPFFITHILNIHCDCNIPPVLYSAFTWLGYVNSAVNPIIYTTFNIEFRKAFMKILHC

[8] = target: Adrenergic receptor alpha-1 (Rattus norvegicus) (UniProt P15823+P23944+P43140); assay: Binding affinity towards alpha-1 adrenergic receptor at 1.0 uM concentration; type: protein assay; summary of the method: as §1
[9] = target: Sodium-dependent serotonin transporter (Rattus norvegicus) (UniProt P31652); assay: Ability to inhibit the uptake of [3H]- serotonin(5-HT) 0.1 uM concentration at rat brain synaptosomes; type: functional, subcellular; summary of the method: as §2
Sequence of Sodium-dependent serotonin transporter (Rattus norvegicus) (P31652 whole entry): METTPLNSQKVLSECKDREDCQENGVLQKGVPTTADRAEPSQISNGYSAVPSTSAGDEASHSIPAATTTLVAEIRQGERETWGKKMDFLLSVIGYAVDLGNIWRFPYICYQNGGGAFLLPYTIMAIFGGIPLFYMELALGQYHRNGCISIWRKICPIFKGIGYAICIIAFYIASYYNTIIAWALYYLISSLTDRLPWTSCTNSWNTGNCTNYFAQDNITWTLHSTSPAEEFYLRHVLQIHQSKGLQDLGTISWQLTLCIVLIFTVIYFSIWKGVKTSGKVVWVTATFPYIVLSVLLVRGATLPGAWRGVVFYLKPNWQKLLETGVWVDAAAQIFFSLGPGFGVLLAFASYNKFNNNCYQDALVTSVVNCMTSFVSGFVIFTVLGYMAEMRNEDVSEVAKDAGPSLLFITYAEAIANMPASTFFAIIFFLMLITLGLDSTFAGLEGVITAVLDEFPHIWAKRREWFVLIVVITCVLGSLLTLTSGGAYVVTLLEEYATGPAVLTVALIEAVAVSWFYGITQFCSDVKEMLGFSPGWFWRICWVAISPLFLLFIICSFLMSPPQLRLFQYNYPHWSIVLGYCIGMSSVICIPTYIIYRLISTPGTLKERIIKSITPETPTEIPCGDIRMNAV

D(2) dopamine receptor = D(2) dopamine receptor (Rattus norvegicus, UniProt P61169); assay: Binding affinity towards Dopamine receptor D2
Sequence of D(2) dopamine receptor (P61169 whole entry): as the sequence (P61169 whole entry) above

[10] = target: T1, Adrenergic receptor alpha-1 (Rattus norvegicus, UniProt P15823+P23944+P43140); assay: Binding affinity towards alpha-1 adrenergic receptor; type: protein assay
T1 sequence (P15823 whole entry): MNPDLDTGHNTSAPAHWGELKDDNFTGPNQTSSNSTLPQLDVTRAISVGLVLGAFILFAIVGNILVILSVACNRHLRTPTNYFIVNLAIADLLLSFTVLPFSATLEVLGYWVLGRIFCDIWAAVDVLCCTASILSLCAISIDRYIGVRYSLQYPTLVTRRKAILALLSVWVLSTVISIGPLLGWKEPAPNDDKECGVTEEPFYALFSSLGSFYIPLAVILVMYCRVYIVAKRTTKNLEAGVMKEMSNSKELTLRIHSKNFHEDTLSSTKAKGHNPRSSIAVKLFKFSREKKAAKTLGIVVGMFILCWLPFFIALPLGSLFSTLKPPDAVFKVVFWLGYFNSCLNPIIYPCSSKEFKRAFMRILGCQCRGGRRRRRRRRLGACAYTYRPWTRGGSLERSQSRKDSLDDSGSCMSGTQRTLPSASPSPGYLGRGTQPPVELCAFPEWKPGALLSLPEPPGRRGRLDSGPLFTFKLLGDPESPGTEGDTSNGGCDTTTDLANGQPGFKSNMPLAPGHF
T1 sequence (P23944 whole entry): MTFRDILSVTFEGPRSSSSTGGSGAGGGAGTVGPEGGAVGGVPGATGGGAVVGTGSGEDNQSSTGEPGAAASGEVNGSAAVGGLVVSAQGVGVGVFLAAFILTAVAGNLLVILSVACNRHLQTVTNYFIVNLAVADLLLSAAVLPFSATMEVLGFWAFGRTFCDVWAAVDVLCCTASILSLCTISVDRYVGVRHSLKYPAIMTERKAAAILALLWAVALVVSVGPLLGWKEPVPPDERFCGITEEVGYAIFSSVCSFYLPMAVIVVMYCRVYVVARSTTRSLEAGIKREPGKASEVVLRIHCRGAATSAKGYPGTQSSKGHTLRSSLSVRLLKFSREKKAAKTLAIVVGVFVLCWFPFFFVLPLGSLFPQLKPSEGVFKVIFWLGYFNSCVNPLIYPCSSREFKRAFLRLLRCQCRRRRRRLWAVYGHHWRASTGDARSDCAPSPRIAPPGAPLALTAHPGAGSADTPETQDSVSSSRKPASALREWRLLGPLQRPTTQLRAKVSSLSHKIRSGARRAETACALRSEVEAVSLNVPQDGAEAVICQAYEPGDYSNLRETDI
T1 sequence (P43140 whole entry): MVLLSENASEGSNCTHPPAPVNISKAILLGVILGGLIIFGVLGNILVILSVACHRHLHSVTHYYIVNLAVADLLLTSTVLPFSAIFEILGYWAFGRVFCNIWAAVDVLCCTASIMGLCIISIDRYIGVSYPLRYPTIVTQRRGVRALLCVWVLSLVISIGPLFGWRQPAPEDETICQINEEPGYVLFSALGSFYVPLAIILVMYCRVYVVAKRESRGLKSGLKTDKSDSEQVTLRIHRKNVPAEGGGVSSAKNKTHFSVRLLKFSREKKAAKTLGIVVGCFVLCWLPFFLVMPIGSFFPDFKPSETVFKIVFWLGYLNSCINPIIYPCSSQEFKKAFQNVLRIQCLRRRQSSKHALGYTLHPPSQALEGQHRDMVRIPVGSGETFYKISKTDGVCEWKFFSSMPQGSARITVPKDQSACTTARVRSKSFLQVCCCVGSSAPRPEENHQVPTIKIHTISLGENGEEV

Mus musculus [11] = species: Mus musculus; assay: Gross behavioral effects ascertained in mice; W indicates weak stimulant or depressant activity of little significance.; type: functional, organism-based
Summary of the method: (§4)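 Male Swiss Webster mice, 18–24 g, three per dose, given ip doses of 1, 3, 10, 30, 100 and 300 mg/kg. Observed for gross behavior and held for 4 days. Scored as weak (W), stimulant (S), depressant (D) or convulsant (C).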

[12] = target: Serotonin 2 (5-HT2) receptor (Rattus norvegicus) (UniProt P30994+P08909+P14842); assay: Binding affinity towards 5-hydroxytryptamine 2 receptor at 1.0 uM concentration; type: protein assay; summary of the method: as §1
Sequence of Serotonin 2 (5-HT2) receptor (Rattus norvegicus) (P08909 whole entry, looked up): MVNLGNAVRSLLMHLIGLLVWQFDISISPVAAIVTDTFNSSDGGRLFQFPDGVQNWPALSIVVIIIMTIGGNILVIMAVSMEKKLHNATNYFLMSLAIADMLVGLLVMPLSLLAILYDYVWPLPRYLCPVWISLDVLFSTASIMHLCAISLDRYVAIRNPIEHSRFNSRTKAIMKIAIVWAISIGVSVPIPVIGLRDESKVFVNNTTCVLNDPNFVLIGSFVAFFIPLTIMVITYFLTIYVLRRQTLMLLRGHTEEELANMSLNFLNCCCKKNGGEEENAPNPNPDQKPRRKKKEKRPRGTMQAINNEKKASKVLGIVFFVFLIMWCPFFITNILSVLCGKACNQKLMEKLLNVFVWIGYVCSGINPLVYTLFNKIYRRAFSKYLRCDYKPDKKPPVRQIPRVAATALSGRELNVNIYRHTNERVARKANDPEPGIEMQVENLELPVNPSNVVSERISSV
Sequence of Serotonin 2 (5-HT2) receptor (Rattus norvegicus) (P14842 whole entry, looked up): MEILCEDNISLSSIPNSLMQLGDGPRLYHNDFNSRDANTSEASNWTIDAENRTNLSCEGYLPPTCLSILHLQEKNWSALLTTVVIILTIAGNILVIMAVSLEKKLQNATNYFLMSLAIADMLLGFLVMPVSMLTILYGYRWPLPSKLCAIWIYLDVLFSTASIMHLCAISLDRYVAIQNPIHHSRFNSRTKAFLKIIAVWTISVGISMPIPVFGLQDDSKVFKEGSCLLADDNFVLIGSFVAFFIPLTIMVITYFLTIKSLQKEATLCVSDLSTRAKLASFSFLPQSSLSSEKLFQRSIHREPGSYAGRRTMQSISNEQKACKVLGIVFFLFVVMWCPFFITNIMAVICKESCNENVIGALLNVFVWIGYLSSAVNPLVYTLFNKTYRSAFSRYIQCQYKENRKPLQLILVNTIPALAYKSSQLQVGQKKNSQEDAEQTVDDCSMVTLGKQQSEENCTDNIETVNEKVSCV
Sequence of Serotonin 2 (5-HT2) receptor (Rattus norvegicus) (P30994 whole entry, looked up): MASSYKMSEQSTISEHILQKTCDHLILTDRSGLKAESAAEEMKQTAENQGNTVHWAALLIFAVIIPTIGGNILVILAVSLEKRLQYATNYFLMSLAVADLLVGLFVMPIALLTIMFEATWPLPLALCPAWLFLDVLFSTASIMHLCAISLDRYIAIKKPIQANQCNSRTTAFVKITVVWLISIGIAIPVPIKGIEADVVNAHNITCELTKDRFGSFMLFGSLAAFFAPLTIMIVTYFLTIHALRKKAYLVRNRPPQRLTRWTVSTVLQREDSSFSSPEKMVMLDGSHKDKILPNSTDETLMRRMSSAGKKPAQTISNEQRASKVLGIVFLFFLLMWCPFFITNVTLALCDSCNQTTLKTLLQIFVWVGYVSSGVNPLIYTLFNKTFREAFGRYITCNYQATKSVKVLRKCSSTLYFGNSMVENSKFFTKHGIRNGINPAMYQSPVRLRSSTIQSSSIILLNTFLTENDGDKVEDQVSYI

[13] = target: Sodium-dependent serotonin transporter (Rattus norvegicus) (UniProt P31652); assay: Inhibition of tritiated serotonin(5-HT) uptake at 0.1 uM concentration; type: functional; summary of the method: as §2
[14] = target: Sodium-dependent dopamine transporter (Rattus norvegicus) (UniProt P23977); assay: Inhibition of tritiated dopamine (DA) uptake at 0.1 uM concentration; type: functional; summary of the method: as §2
Rattus norvegicus = species: Rattus norvegicus; assay: Ability to inhibit the uptake of tritiated norepinephrine (NE) at 0.1 uM concentration; type: functional; summary of the method: as §2
Mus musculus [15] = assay: Ability to antagonise intraperitoneal dose; inactive (<10% antagonism) at 30 mgjkg is represented as I-30.; type: functional, organism-based; summary of the method: as §3
[16] = target: Serotonin 1 (5-HT1) receptor (Rattus norvegicus, UniProt P28564+P30940+P19327+P28565); assay: Binding affinity towards serotonin S1 receptor; type: protein assay; summary of the method: as §1
[17] = target: Sodium-dependent dopamine transporter (Rattus norvegicus, UniProt P23977); assay: Inhibition of the uptake of tritiated dopamine (DA) in rat synaptosomes; type: subcellular, Brain
Sequence of Sodium-dependent dopamine transporter (P23977 whole entry): as the sequence (P23977 whole entry) above

[18] = target: Muscarinic acetylcholine receptor (Rattus norvegicus) (UniProt P08482+P08483+P08485+P08911+P10980); assay: Binding affinity towards Muscarinic acetylcholine receptor at 1.0 uM concentration; type: protein assay
[19] = target: Adrenergic receptor alpha-2 (Rattus norvegicus) (UniProt P22086+P19328+P22909); assay: Binding affinity towards alpha-2 adrenergic receptor at 1.0 uM concentration; type: protein assay
Mus musculus [20] = species: Mus musculus; assay: Gross behavioral effects ascertained in mice; S indicates significant stimulant properties.; type: functional, organism-based; summary of the method: as §4
[21] = target: Norepinephrine transporter (Rattus norvegicus, UniProt Q9WTR4); assay: Inhibition of uptake of tritiated norepinephrine (NE) in rat synaptosomes; type: subcellular, Brain
Sequence of Norepinephrine transporter (Q9WTR4 whole entry): as the sequence (Q9WTR4 as listed by the source) above

Br.Nc1ccc([C@@H]2CN3CCC[C@H]3c3ccccc32)cc1
inhibition [1]: 36%
inhibition [2]: 89%
Ki [3]: 29 nM
ED50 (Mus musculus [4]; Mus musculus, read-out: ED50): 1 mg/kg
ED50 (Mus musculus [5]; Mus musculus, read-out: ED50): 0.2 mg/kg
inhibition [6]: 77%
inhibition [7]: 16%
inhibition [8]: 69%
inhibition [9]: 17%

CSc1ccc([C@@H]2CN3CCC[C@@H]3c3ccccc32)cc1 (stereo in doubt; (+)-48b)
Ki [3]: 142 nM
Ki (D(2) dopamine receptor): 1030 nM
Ki [10]: 274 nM

COc1ccccc1[C@@H]1CN2CCC[C@@H]2c2ccccc21
inhibition [1]: 45%
behavior (Mus musculus [11]): Partial stimulant
ED50 (Mus musculus [4]; Mus musculus, read-out: ED50): ~0.6 mg/kg
ED50 (Mus musculus [5]; Mus musculus, read-out: ED50): ~0.3 mg/kg
inhibition [12]: 74%

Br.Clc1ccccc1[C@@H]1CN2CCC[C@H]2c2ccccc21
inhibition [13]: 19%
behavior (Mus musculus [11]): Partial stimulant
ED50 (Mus musculus [4]; Mus musculus, read-out: ED50): > 30 mg/kg
ED50 (Mus musculus [5]; Mus musculus, read-out: ED50): 2.5 mg/kg
inhibition [12]: 10%
Ki [10]: 41 nM
inhibition [7]: 54%
inhibition [14]: 9%
Inhibition (Rattus norvegicus): 41%

FC(F)(F)c1cccc([C@@H]2CN3CCC[C@H]3c3ccccc32)c1
ED50 (Mus musculus [15]): inactive
behavior (Mus musculus [11]): Partial stimulant
inhibition [2]: 23%
Ki [3]: 29 nM
Ki [10]: 86 nM
inhibition [6]: 8%
inhibition [9]: 9%

Br.Clc1ccccc1[C@@H]1CN2CCC[C@@H]2c2ccccc21 (stereo in doubt; (+)-24b)
Ki [16]: 9200 nM
Ki [17]: 17.5 nM
Ki [10]: 150 nM

Br.Clc1ccccc1[C@@H]1CN2CCC[C@@H]2c2ccccc21 (stereo in doubt; 24b)
ED50 (Mus musculus [4]): 1.6 mg/kg
ED50 (Mus musculus [5]): 0.44 mg/kg
Ki [16]: 1680 nM
Ki [17]: 35.9 nM
Ki (D(2) dopamine receptor): 415 nM
Ki [10]: 163 nM

Br.Clc1ccc([C@@H]2CN3CCC[C@@H]3c3ccccc32)cc1
ED50 (Mus musculus [4]; Mus musculus, read-out: ED50): 0.55 mg/kg
inhibition [18]: 0%
ED50 (Mus musculus [5]; Mus musculus, read-out: ED50): 0.34 mg/kg
inhibition [19]: 35%
behavior (Mus musculus [20]): Stimulant
inhibition [12]: 59%
inhibition [7]: 35%
inhibition [8]: 61%

Br.Clc1ccccc1[C@@H]1CN2CCC[C@@H]2c2ccccc21 (stereo in doubt; (-)-24b)
Ki [16]: 2700 nM
Ki [17]: 775 nM
Ki [10]: 620 nM

CN1CCc2cc(Cl)c(O)cc2[C@@H](c2ccccc2)C1 [SCH-23390]
inhibition [1]: 75%
Ki [3]: 13 nM
inhibition [7]: 53%
inhibition [8]: 65%

CSc1ccc([C@@H]2CN3CCC[C@@H]3c3ccccc32)cc1 (stereo in doubt; 48b)
Ki [3]: 208 nM
ED50 (Mus musculus [4]; Mus musculus, read-out: ED50): > 30 mg/kg
ED50 (Mus musculus [5]; Mus musculus, read-out: ED50): 0.3 mg/kg
Ki [16]: 1030 nM
Ki [10]: 314 nM

Br.COc1cc([C@@H]2CN3CCC[C@@H]3c3ccccc32)cc(OC)c1OC
inhibition [1]: 31%
behavior (Mus musculus [11]): Partial stimulant
ED50 (Mus musculus [4]; Mus musculus, read-out: ED50): > 60 mg/kg
ED50 (Mus musculus [5]; Mus musculus, read-out: ED50): 2.5 mg/kg
Ki [21]: 164 nM
Ki [17]: ~2000 nM
inhibition [12]: 2%
Ki [10]: 29 nM
inhibition [7]: 17%

c1ccc([C@@H]2CN3CCC[C@@H]3c3ccccc32)cc1 (stereo in doubt; (-)-7b)
behavior (Mus musculus [11]): Partial stimulant
inhibition [12]: 58%
inhibition [7]: 14%

FC(F)(F)c1cccc([C@@H]2CN3CCC[C@@H]3c3ccccc32)c1 (stereo in doubt; 37b)
Ki [3]: 602 nM
ED50 (Mus musculus [4]; Mus musculus, read-out: ED50): 0.78 mg/kg
ED50 (Mus musculus [5]; Mus musculus, read-out: ED50): 0.58 mg/kg
Ki [21]: 0.95 nM
Ki [17]: 54.3 nM
Ki (D(2) dopamine receptor): 2220 nM
Ki [10]: 213 nM

CSc1ccc([C@@H]2CN3CCC[C@@H]3c3ccccc32)cc1 (stereo in doubt; (-)-48b)
Ki [3]: 939 nM
Ki [16]: 775 nM
Ki [10]: 213 nM

From ChEMBL document CHEMBL1123812, “Pyrroloisoquinoline antidepressants. 2. In-depth exploration of structure-activity relationships” (J Med Chem, 1987)
